These results are taken from ChEMBL document CHEMBL1147152, “Radiolabeled phenethylguanidines: novel imaging agents for cardiac sympathetic neurons and adrenergic tumors” (J Med Chem, 2007).

SMILES strings stand for the structures. Bounds are passed on as bounds.

The term half-life denotes the time needed for the level to fall by half in the phase considered. By Kp is commonly meant tissue or fluid exposure divided by exposure in the circulation.

For data set [1], the system named is Adrenal medulla. Put plainly: Biodistribution in adrenal medulla of Sprague-Dawley rat at 50 to 350 uCi, iv. It counts as ADME, organism-based. The conditions noted are these: in vivo.
Data set [2] deals with Spleen. Put plainly: Biodistribution in spleen of Sprague-Dawley rat at 50 to 350 uCi, iv. The conditions noted are these: in vivo. It counts as ADME, organism-based.
Data set [3] is described as follows: Biodistribution in left ventricle of Sprague-Dawley rat at 50 to 350 uCi, iv. It counts as ADME, organism-based, Heart left ventricle. The following applies: in vivo.
Data set [4] has as its system Liver. Put plainly: Biodistribution in liver of Sprague-Dawley rat at 50 to 350 uCi, iv. It counts as ADME, organism-based. The conditions noted are these: in vivo.
Data set [5] deals with Blood. Put plainly: Biodistribution in blood of Sprague-Dawley rat at 50 to 350 uCi, iv. It counts as ADME, organism-based. The following applies: in vivo.
Data set [6] in a line: Drug clearance rate in isolated Sprague-Dawley rat heart. It counts as ADME, tissue-based. Put shortly:
(§1)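 Isolated working rat heart perfused with Krebs-Henseleit bicarbonate buffer plus 5 mM glucose, gassed 95% O₂/5% CO₂, with 54 μM corticosterone to block uptake-2. After 30 min stabilization, 10 min constant infusion of ¹¹C tracer (2.0-12.0 μCi/mL perfusate), then 120 min washout. Whole-heart activity read by coincidence CsF detectors and converted to apparent distribution volume. K_up (mL/min/g wet) taken as the linear slope of the 1-4 min infusion data. Clearance half-time (hr) from multi-exponential fit of the washout phase.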

Data set [7] deals with Lung. Put plainly: Biodistribution in lung of Sprague-Dawley rat at 50 to 350 uCi, iv. It counts as ADME, organism-based. The following applies: in vivo.
Data set [8] deals with Heart. Put plainly: Neuronal drug uptake rate in isolated Sprague-Dawley rat heart. It counts as ADME, tissue-based. Put shortly: as §1
Data set [9] relates to Muscle tissue. The data set can be described thus: Biodistribution in muscle of Sprague-Dawley rat at 50 to 350 uCi, iv. It counts as ADME, organism-based. The conditions noted are these: in vivo.
Data set [10] can be described thus: Ratio of drug level in heart to blood in macaque rhesus monkey at 5.4 mCi, iv. It counts as ADME, organism-based, Macaca mulatta. Put shortly:
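Rhesus monkey PET: 5.4 mCi of the [¹¹C] tracer, given as an intravenous bolus via catheter to a 5.3 kg animal. Images were reconstructed by OSEM/3D-MAP, and tissue ratios were taken from the dynamic myocardial kinetics.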

In data set [11] the test system is PC-12. Put plainly: Drug uptake in tumor of rat PC12 cells xenografted BALB/c nu/nu mouse at 0.34 mCi within 10 mins. The conditions noted are these: in vivo.
Data set [12] has as its system PC-12. Put plainly: Drug uptake in heart of rat PC12 cells xenografted BALB/c nu/nu mouse at 0.34 mCi at 60 mins. The following applies: in vivo, 1 h.
Data set [13] has as its system Rhesus monkey. The data set can be described thus: Ratio of drug level in heart to liver in macaque rhesus monkey at 4.9 mCi, iv. It counts as ADME, organism-based, Macaca mulatta. The following applies: in vivo.
Data set [14] can be described thus: Ratio of drug level in heart to blood in macaque rhesus monkey at 4.8 mCi, iv. It counts as ADME, organism-based, Macaca mulatta.
The test system of data set [15] is Rhesus monkey. Put plainly: Ratio of drug level in heart to liver in macaque rhesus monkey at 4.8 mCi, iv. It counts as ADME, organism-based, Macaca mulatta. The conditions noted are these: in vivo.

In the case of `N=[11C](N)NCCc1ccc(F)c(O)c1`, the Drug uptake in data set [1] was 0.56 % ID/g; in [2], 0.52 % ID/g; in [3] it was 1.77 % ID/g; in data set [4], 1.22 % ID/g; in [5] it was 0.08 % ID/g; in data set [7] it was 0.56 % ID/g. Further, the Drug uptake in data set [9] turned out to be 0.07 % ID/g. The half-life in [6] was > 73 h. In data set [8], this compound registered a Kup of 0.72 mL/min/g.

The compound `N=[11C](N)NCCc1cccc(I)c1` gave a half-life in [6] of 2.4 h. This compound also yielded a Kup in data set [8] of 1.1 mL/min/g.

Turning to `N=[11C](N)NCCc1cc(O)ccc1F`, the Drug uptake in data set [1] is recorded as 0.46 % ID/g; in data set [2] it was 0.43 % ID/g; in data set [3], 1.01 % ID/g; in [4], 0.92 % ID/g; in data set [5], 0.07 % ID/g; in data set [7] it was 0.34 % ID/g. The Drug uptake in data set [9] came to 0.06 % ID/g. Moreover, the half-life in data set [6] is > 20 h. This compound had a Kup in data set [8] of 0.49 mL/min/g.

Consider `N=[11C](N)NCCc1ccccc1F`, for which the half-life in data set [6] is 2.3 h. Besides, the Kup in [8] turned out to be 1.76 mL/min/g.

Regarding `C[C@H](N[11CH3])[C@H](O)c1cccc(O)c1`, the concentration ratio (Kp) in data set [10] came out at 4.5. For the same compound, the Drug uptake in data set [5] is given as 0.08 % ID/g; in data set [7], 0.4 % ID/g; in data set [9] it was 0.17 % ID/g.

As for `N=[11C](N)NCCc1ccc(O)cc1`, the Drug uptake in [11] is 29 % ID/g; in [1], 1.17 % ID/g; in [2], 0.97 % ID/g; in data set [3], 3.3 % ID/g; in data set [4], 0.84 % ID/g; in [5], 0.16 % ID/g. The figures for the Drug uptake in data set [7], in data set [12] and in data set [9] were 0.68 % ID/g, 17 % ID/g and 0.14 % ID/g, respectively. The half-life in [6] is > 45 h. For the same compound, the Kup in data set [8] was found to be 1.64 mL/min/g.

As to `N=[11C](N)NCCc1cccc(F)c1`, in [6], the half-life was 1.9 h. Also, the Kup in data set [8] stood at 0.24 mL/min/g.

For the compound `N=[11C](N)NCCc1ccc(F)cc1`, the half-life in [6] was 4.4 h. Also, the Kup in data set [8] came to 0.63 mL/min/g.

With `N=[11C](N)NC[C@H](O)c1ccccc1`, the Drug uptake in data set [1] turned out to be 0.53 % ID/g; in [2] it was 0.88 % ID/g; in data set [3] it was 1.91 % ID/g; in data set [4] it was 3.91 % ID/g; in [5] it was 0.09 % ID/g; in [7], 0.86 % ID/g. In data set [9], this compound registered a Drug uptake of 0.1 % ID/g. The half-life in data set [6] is 22 h. The Kup in data set [8] came out at 0.42 mL/min/g.

As to `N=[11C](N)NCC(O)c1cccc(O)c1` (centres undefined), the Drug uptake turned out to be 0.36 % ID/g in data set [1]; 0.63 % ID/g in [2]; 1.17 % ID/g in data set [3]; 2.71 % ID/g in data set [4]; 0.14 % ID/g in data set [5]; 0.75 % ID/g in data set [7]. In addition, the Drug uptake in data set [9] is listed as 0.07 % ID/g. Moreover, the Ratio in data set [13] was determined as 0.6. The half-life in [6] was > 152 h. This compound gave a Kup in data set [8] of 0.3 mL/min/g.

With `N=[11C](N)NCCc1cccc(O)c1`, the Kp in [14] stood at 4.7. Besides, the Ratio in data set [15] was 4.4. Also, the Drug uptake in data set [1] was 0.88 % ID/g; in data set [2], 0.63 % ID/g; in data set [3], 2.28 % ID/g; in [4], 0.89 % ID/g; in [5], 0.07 % ID/g; in data set [7], 0.74 % ID/g. In data set [9], the Drug uptake was found to be 0.07 % ID/g. For the same compound, the half-life in data set [6] is > 102 h. Moreover, in data set [8], the Kup worked out at 1.96 mL/min/g.

As for `N=[11C](N)NCCc1ccc(I)cc1`, the half-life in [6] was 1.9 h. The compound also came in with a Kup in data set [8] of 0.56 mL/min/g.

Compound `COc1ccc(CCN[11C](=N)N)cc1` had a half-life in data set [6] of 2.3 h. Further, the Kup in data set [8] was 0.73 mL/min/g.

For the compound `[11CH3]NC[C@H](O)c1ccc(O)c(O)c1` [[11C]EPINEPHRINE], the Drug uptake is given as 0.61 % ID/g in data set [1]; 0.64 % ID/g in data set [2]; 2.14 % ID/g in data set [3]; 1.95 % ID/g in [4]; 0.13 % ID/g in data set [5]; 0.39 % ID/g in [7]. Besides, the Drug uptake in [9] was determined as 0.22 % ID/g.

Take `N=[11C](N)NCCc1ccccc1` [[11C]PHENETHYLGUANIDINE]: the half-life in [6] was 3.3 h. Further, the Kup in [8] turned out to be 1.56 mL/min/g.
